Data set [1] is described as follows: The octanol/water partition coefficient was determined. The format is physicochemical. Particulars: read-out: Log K. The gist of the method: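 Classical shake-flask octanol/water partitioning with 1 M ammonium chloride buffer, pH 9.0, as the aqueous phase. For one compound the aqueous phase was 0.14 M sodium acetate-barbital buffer, pH 3.6. Concentrations in the octanol and/or aqueous layer were read by UV spectrophotometry.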

Data set [2] in a line: The amount of unchanged compound detected in urine collected at 0-18 hr after treatment. Particulars: rat.
Data set [3] can be described thus: The amount of unchanged compound in urine collected at 0-36 hr after treatment. To be noted: rat.
Data set [4] can be described thus: The amount of unchanged compound in urine collected at 0-54 hr after treatment. Particulars: rat.
The nature of data set [5]: The amount of unchanged compound in urine collected at 0-72 h after treatment. To be noted: rat.
Data set [6] concerns Rattus norvegicus. Put plainly: The total 18 hr urinary excretion of unchanged compound reported as log (percent X 10) of the administered dose. Particulars: in vivo.
Data set [7] has as its system Rattus norvegicus. Put plainly: The total 54 h urinary excretion of unchanged compound reported as log (percent X 10) of the administered dose. To be noted: in vivo.
The test system of data set [8] is Rattus norvegicus. Briefly: The total 72 hr urinary excretion of unchanged compound reported as log (percent X 10) of the administered dose. Particulars: in vivo.
Data set [9] concerns Rattus norvegicus. Put plainly: The total 36 hr urinary excretion of unchanged compound reported as log (percent X 10) of the administered dose. To be noted: in vivo.
For data set [10] the following is noted: octanol/water.
Data set [11] in a line: Partition coefficient (logP). Particulars: octanol/water.
For data set [12], the system named is Rattus norvegicus. Put plainly: The total 18 hr urinary excretion of the unchanged form of compound in urine was reported as log (percent X 10) of the administered dose by HPLC technique. Particulars: in vivo. The format is ADME, organism-based. The gist of the method:
(§1)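 Female Sprague-Dawley rats (200 ± 20 g) on chow diet, three per compound, dosed ip in Me2SO (50 μmol mL⁻¹ kg⁻¹). Urine pooled over 0-18 h. One mL urine was spiked with internal standard and extracted, the residue was taken up in 200 μL methanol, and 10-20 μL was injected for HPLC of the unchanged drug. Values expressed as log (percent × 10) of dose.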

For data set [13], the species on record is Rattus norvegicus. Briefly: (§2) The amount of the unchanged form of compound detected in the urine samples collected at 0-18 hr after the treatment by HPLC technique. The class given is functional. The gist of the method: as §1
Data set [14] is filed under the species Rattus norvegicus. To be noted: in vivo, 18 h.
A short description of the next data set: in vivo. Particulars: rat, urine.
A short description of data set [15]: as §2. The format is ADME, organism-based. To be noted: rat, read-out: Amount excreted. The gist of the method: as §1

Molecules are shown by their SMILES.

With `Cc1ncc([N+](=O)[O-])n1CC(O)CO` (centres undefined), the logP in data set [1] was -0.63. The dose excreted in data set [2] is 14.3%; in data set [3], 64.3%; in [4], 66.4%; in data set [5] it was 66.4%. The “Log BR” value is recorded as 2.155 with Rattus norvegicus [6], 2.822 in the data set with Rattus norvegicus [7], 2.822 with Rattus norvegicus [8] and 2.808 with Rattus norvegicus [9]. The “Log k'” value in [10] is on record as -0.199.

Regarding `Cc1ncc([N+](=O)[O-])n1CCS(C)(=O)=O`, the logP in [11] was -0.35. Besides, the dose excreted in data set [2] worked out at 25.2%; in data set [3], 27.9%; in [4], 28%; in [5] it was 28%. Besides, the “log(10 × % of dose excreted unchanged in urine)” value in the data set on Rattus norvegicus [12] worked out at 2.394. Further, the “Log BR” value with Rattus norvegicus [6] was found to be 2.401; with Rattus norvegicus [7], 2.448; in the data set with Rattus norvegicus [8], 2.448; in the data set with Rattus norvegicus [9], 2.446. For the same molecule, the Amount excreted in the data set listed under Rattus norvegicus [13] was 24.8%. In addition, the “Log k'” value in [10] was -0.097.

In turn, `Cc1ncc([N+](=O)[O-])n1CC(O)Cn1c([N+](=O)[O-])cnc1C` came in with a logP in data set [11] of 0.31. Further, the dose excreted in [2] stood at 18.2%; in data set [3], 22.8%; in [4], 22.8%; in data set [5], 22.8%; in “in vivo” it was 15.7%. In addition, the “Log BR” value with Rattus norvegicus [6] came out at 2.26; in the data set with Rattus norvegicus [7], 2.358; in the data set on Rattus norvegicus [8], 2.358; in the data set on Rattus norvegicus [9] it was 2.358; in the data set filed under Rattus norvegicus [14], 2.196. Further, in data set [10], the “Log k'” value is reported as 0.199.

`Cn1c([N+](=O)[O-])cnc1/C=C/c1ccnc(N)n1` [AZANIDAZOLE]: the logP in [11] is 0.85. For the same molecule, the dose excreted in data set [15] is 11.3%; in data set [2], 13.8%; in data set [3], 16%; in [4], 16%; in data set [5], 16%. The “log(10 × % of dose excreted unchanged in urine)” value in the data set on Rattus norvegicus [12] worked out at 2.054. Moreover, the “Log BR” value with Rattus norvegicus [6] is given as 2.142; in the data set on Rattus norvegicus [7], 2.202; with Rattus norvegicus [8], 2.202; in the data set with Rattus norvegicus [9] it was 2.202. Besides, the “Log k'” value in [10] is recorded as 0.423.

In [11], `COC(=S)NCCn1c([N+](=O)[O-])cnc1C` [CARNIDAZOLE] came in with a logP of 0.9. In addition, the dose excreted stood at 6.5% in [15]; 6.7% in [2]; 21.5% in data set [3]; 23.1% in [4]; 23.1% in data set [5]. The “log(10 × % of dose excreted unchanged in urine)” value in the data set on Rattus norvegicus [12] was 1.819. The “Log BR” value in the data set with Rattus norvegicus [6] worked out at 1.826; in the data set on Rattus norvegicus [7], 2.364; with Rattus norvegicus [8], 2.364; in the data set on Rattus norvegicus [9] it was 2.33. Also, the “Log k'” value in [10] is 0.465.

In turn, `CC(C)c1ncc([N+](=O)[O-])n1C` [IPRONIDAZOLE] gave a logP in data set [11] of 1.06. Further, the dose excreted in data set [15] stood at 2.5%; in data set [2], 4.3%; in data set [3] it was 9.1%; in data set [4], 9.1%; in data set [5], 9.1%. Besides, the “log(10 × % of dose excreted unchanged in urine)” value with Rattus norvegicus [12] turned out to be 1.398. In addition, the “Log BR” value turned out to be 1.633 with Rattus norvegicus [6], 1.96 with Rattus norvegicus [7], 1.96 with Rattus norvegicus [8] and 1.96 in the data set with Rattus norvegicus [9]. In addition, the “Log k'” value in data set [10] is listed as 0.45.

`Cc1ncc([N+](=O)[O-])n1CCO` [METRONIDAZOLE]: the logP in data set [11] is -0.1. Further, the dose excreted in data set [15] is 25%; in data set [2], 30.5%; in data set [3], 49.2%; in data set [4], 49.2%; in data set [5], 49.2%. The “log(10 × % of dose excreted unchanged in urine)” value in the data set on Rattus norvegicus [12] is recorded as 2.407. Also, the “Log BR” value with Rattus norvegicus [6] was determined as 2.484; with Rattus norvegicus [7], 2.692; in the data set with Rattus norvegicus [8] it was 2.692; in the data set with Rattus norvegicus [9] it was 2.692. In data set [10], the “Log k'” value is on record as -0.067.

As for `CCS(=O)(=O)CCn1c([N+](=O)[O-])cnc1C` [TINIDAZOLE], in data set [11], the logP was -0.36. Also, the dose excreted in data set [15] was 27.3%; in data set [2] it was 29.4%; in data set [3], 66.3%; in data set [4] it was 66.3%; in data set [5], 66.3%. In the data set with Rattus norvegicus [12], the “log(10 × % of dose excreted unchanged in urine)” value is given as 2.436. The “Log BR” value in the data set on Rattus norvegicus [6] was 2.468; in the data set with Rattus norvegicus [7], 2.822; with Rattus norvegicus [8], 2.822; with Rattus norvegicus [9] it was 2.822. For the same molecule, the “Log k'” value in data set [10] is -0.125.

Values taken from ChEMBL document CHEMBL1123508, “Relationship between lipophilic character and urinary excretion of nitroimidazoles and nitrothiazoles in rats” (J Med Chem, 1986).
